# In ChEMBL document CHEMBL1125745, “Unsaturated and carbocyclic nucleoside analogues: synthesis, antitumor, and antiviral activity” (J Med Chem, 1991):
# pEC50, pIC50: −log10 of the molar value.
# Assays:
# L1210 [1] = experiment: Cytotoxicity was evaluated against L1210 leukemia cell line at 1000 ug/disk.; type: functional, Mus musculus
# Outline: (§1)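 Disk zone assay: analogue dilutions on 6.5 mm paper disks were placed on dishes with a 0.8% agar bottom layer and a 0.44% soft-agar top layer of tumor cells (≤1 × 10^5/plate) in Fishers-CMRL-1066 with 12% horse serum. Plates were incubated 6-10 days and the inhibition zone was measured by microscope; 200 zone units = 6 mm.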
# Homo sapiens [2] = species: Homo sapiens; experiment: Cytotoxicity was evaluated against C116 human solid tumor at 1000 ug/disk.; type: functional; outline: as §1
# MC-38 [3] = experiment: Cytotoxicity was evaluated against C38 solid tumor of mouse at 1000 ug/disk.; type: functional; outline: as §1
# [4] = Cytotoxicity was evaluated against low malignancy line at 1000 ug/disk.; type: functional; outline: as §1
# PO3 [5] = experiment: Cytotoxicity was evaluated against PO3 cell line at 1000 ug/disk.; type: functional, Mus musculus; outline: as §1
# L1210 [6] = experiment: Inhibitory activity against murine leukemia L1210 cells; type: functional, cell-based; settings: Mus musculus
# [7] = Cytotoxicity was evaluated against low malignancy line at 1.5 ug/disk.; type: functional; outline: as §1
# [8] = Cytotoxicity was evaluated against CO9 solid tumor of mouse at 1.5 ug/disk.; type: functional; outline: as §1
# Homo sapiens [9] = species: Homo sapiens; experiment: Cytotoxicity was evaluated against PO1 human solid tumor at 1.5 ug/disk.; type: functional; outline: as §1
# MC-38 [10] = experiment: Cytotoxicity was evaluated against C38 solid tumor of mouse at 1.5 ug/disk.; type: functional; outline: as §1
# Homo sapiens [11] = species: Homo sapiens; experiment: Cytotoxicity was evaluated against H125 human solid tumor at 1.5 ug/disk.; type: functional; outline: as §1
# PO3 [12] = experiment: Cytotoxicity was evaluated against PO3 cell line at 1.5 ug/disk.; type: functional, Mus musculus; outline: as §1
# Homo sapiens [13] = species: Homo sapiens; experiment: Cytotoxicity was evaluated against C116 human solid tumor at 1.5 ug/disk.; type: functional; outline: as §1
# L1210 [14] = experiment: Cytotoxicity was evaluated against L1210 leukemia cell line at 500 ug/disk.; type: functional, Mus musculus; outline: as §1
# PO3 [15] = experiment: Cytotoxicity was evaluated against PO3 cell line at 1000 ug/disk.
# [16] = Cytotoxicity was evaluated against low malignancy line at 500 ug/disk.; type: functional; outline: as §1
# MC-38 [17] = experiment: Cytotoxicity was evaluated against C38 solid tumor of mouse at 500 ug/disk.; type: functional; parameters: unit not given beside the values; outline: as §1
# [18] = Selectivity index is the ratio of IC50 to EC50 of F-MuLV.; type: functional
# PO3 [19] = experiment: Cytotoxicity was evaluated against PO3 cell line at 250 ug/disk.; type: functional, Mus musculus; outline: as §1
# Mus musculus [20] = species: Mus musculus; experiment: Concentration that reduces Rauscher murine leukemia virus titer by 50%; type: functional, organism-based
# Outline: (§2)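 SC-1 cells (1 × 10^4/well) were pretreated with polybrene, infected 2 h at 37 °C with F-MuLV or R-MuLV in EMEM-5 with 8 µg/mL polybrene, washed, and refed with analogue for 72 h. They were then UV-irradiated and overlaid with XC cells (2 × 10^5) for 48 h, fixed and stained with crystal violet. Multinucleated cells were counted and EC50 was taken by linear regression versus untreated cultures.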
# Mus musculus [21] = species: Mus musculus; experiment: Concentration that reduces Friend murine leukemia virus titer by 50%; type: functional, organism-based; outline: as §2
# L1210 [22] = experiment: Cytotoxicity was evaluated against L1210 leukemia cell line at 250 ug/disk.; type: functional, Mus musculus; outline: as §1
# [23] = Cytotoxicity was evaluated against low malignancy line at 250 ug/disk.; type: functional; outline: as §1
# Mus musculus [24] = species: Mus musculus; experiment: Cytotoxicity was evaluated; type: functional
# Outline: (§3)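 SC-1 cells (1 × 10^4 cells/mL) were seeded, incubated overnight at 37 °C, refed with EMEM-10 and given diluted analogue in triplicate for 72 h at 37 °C. Cells were trypsinized and counted in a Coulter counter. The mean of three wells gave percent of control count, and IC50 was calculated by linear regression.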
# [25] = Selectivity index which is the ratio of IC50 to EC50 of R-MuLV.; type: functional
# Homo sapiens [26] = species: Homo sapiens; experiment: Cytotoxicity was evaluated against C116 human solid tumor at 500 ug/disk.; type: functional; outline: as §1
# Homo sapiens [27] = species: Homo sapiens; experiment: Cytotoxicity was evaluated against H125 human solid tumor at 500 ug/disk.; type: functional; outline: as §1
# Mus musculus [28] = species: Mus musculus; experiment: Cytotoxicity was evaluated and represented as IC50.; type: functional; outline: as §3
# L1210 [29] = experiment: Compound were evaluated for inhibition of macromolecular synthesis in murine leukemia L1210 cells at 4 hour against Protein; type: functional, Mus musculus; parameters: scale not given: the % may be the effect or the level left
# L1210 [30] = experiment: Compound were evaluated for inhibition of macromolecular synthesis in murine leukemia L1210 cells at 1 hour against RNA.; type: functional, Mus musculus; parameters: scale not given: the % may be the effect or the level left
# L1210 [31] = experiment: Compound were evaluated for inhibition of macromolecular synthesis in murine leukemia L1210 cells at 4 hour against RNA.; type: functional, Mus musculus; parameters: scale not given: the % may be the effect or the level left
# L1210 [32] = experiment: Compound were evaluated for inhibition of macromolecular synthesis in murine leukemia L1210 cells at 4 hour against DNA.; type: functional, Mus musculus; parameters: scale not given: the % may be the effect or the level left
# L1210 [33] = experiment: Compound were evaluated for inhibition of macromolecular synthesis in murine leukemia L1210 cells at 1 hour against DNA.; type: functional, Mus musculus; parameters: scale not given: the % may be the effect or the level left
# L1210 [34] = experiment: Compound were evaluated for inhibition of macromolecular synthesis in murine leukemia L1210 cells at 1 hour against Protein; type: functional, Mus musculus; parameters: scale not given: the % may be the effect or the level left
# [35] = Inhibition of incorporation of labeled precursor into macromolecules of noninfected SC-1 cells with the compound at a concentration 300 uM determined against thymidine; type: functional
# Outline: (§4)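 SC-1 cells seeded in 24-well trays at 1 × 10^4 cells/mL, incubated overnight at 37 °C, then exposed to analogue for 72 h at 37 °C. Labeled thymidine (2.5 µCi), [3H-5,6]uridine or [3H-4,5]leucine was added. After 4 h, cells were washed with cold PBS, lysed in 1% SDS/0.01 M EDTA/0.01 M Tris pH 7.7, and lysates were dried on GF/B filters. Result given as % of untreated incorporation.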
# [36] = Inhibition of incorporation of labeled precursor into macromolecules of noninfected SC-1 cells with the compound at a concentration 300 uM determined against uridine.; type: functional; outline: as §4
# [37] = Inhibition of incorporation of labeled precursor into macromolecules of noninfected SC-1 cells with the compound at a concentration 300 uM determined against leucine.; type: functional; outline: as §4
# [38] = Inhibition of incorporation of labeled precursor into macromolecules of noninfected SC-1 cells with the compound at a concentration 100 uM determined against uridine.; type: functional
# Outline: (§5)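 Noninfected SC-1 cells were incubated with analogue as in the cytotoxicity setup, and [3H]thymidine, [3H]uridine or [3H]leucine was added. After 4 h, wells were washed with ice-cold PBS and cells were lysed in 1% SDS, 0.01 M EDTA, 0.01 M Tris pH 7.7. Lysates were dried on glass-fiber filters, and label is expressed as percent of incorporation in untreated cells.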
# [39] = Inhibition of incorporation of labeled precursor into macromolecules of noninfected SC-1 cells with the compound at a concentration 100 uM determined against leucine.; type: functional; outline: as §5
# [40] = Inhibition of incorporation of labeled precursor into macromolecules of noninfected SC-1 cells with the compound at a concentration 100 uM determined against thymidine; type: functional; outline: as §5
structure (smiles),measurement,setting,value
Nc1ncnc2c1ncn2C1C=CCO1 (stereo not drawn),Cytotoxicity,L1210 [1],520
same,Cytotoxicity,Homo sapiens [2],460
same,Cytotoxicity,MC-38 [3],400
same,Cytotoxicity,[4],500
same,Cytotoxicity,PO3 [5],320
same,pIC50,L1210 [6],< 3.30
NC1=NC(Cl)c2c(ncn2CC#CCCl)N1 (stereo not drawn),pIC50,L1210 [6],4.41
Nc1ncnc2c1ncn2[C@@H]1C=C(CO)[C@@H](O)[C@H]1O [NEOPLANOCIN A],Cytotoxicity,[7],100
same,Cytotoxicity,[8],40
same,Cytotoxicity,Homo sapiens [9],0
same,Cytotoxicity,MC-38 [10],0
same,Cytotoxicity,Homo sapiens [11],400
same,Cytotoxicity,PO3 [12],80
same,Cytotoxicity,Homo sapiens [13],340
Nc1ccn(C/C=C/CCl)c(=O)n1,pIC50,L1210 [6],4.30
same,Cytotoxicity,L1210 [14],520
same,Cytotoxicity,PO3 [15],550
same,Cytotoxicity,[16],370
Nc1ncnc2c1ncn2C/C=C/CCl,Cytotoxicity,MC-38 [17],600
same,pIC50,L1210 [6],4.35
same,Cytotoxicity,L1210 [14],630
same,Cytotoxicity,[16],400
Nc1ncnc2c1ncn2C/C=C\CO,SI,[18],> 1.7
same,Cytotoxicity,PO3 [19],260
same,pEC50,Mus musculus [20],3.91
same,pEC50,Mus musculus [21],3.76
same,pIC50,L1210 [6],3.31
same,Cytotoxicity,L1210 [22],200
same,Cytotoxicity,[23],240
same,pIC50,Mus musculus [24],< 3.52
same,SI,[25],> 2.4
Nc1ncnc2c1ncn2C/C=C/CO,pIC50,L1210 [6],3.90
Nc1ccn(CC#CCO)c(=O)n1,pIC50,L1210 [6],< 3.26
Nc1ncnc2c1ncn2[C@H]1CC[C@@H](CO)O1,SI,[18],83.8
same,pEC50,Mus musculus [20],5.59
same,pEC50,Mus musculus [21],6.00
same,pIC50,Mus musculus [24],4.08
same,SI,[25],32.2
NC1=NC(Cl)c2c(ncn2C/C=C/CCl)N1 (stereo not drawn),Cytotoxicity,MC-38 [17],700
same,pIC50,L1210 [6],4.41
same,Cytotoxicity,L1210 [14],800
same,Cytotoxicity,[16],600
Nc1ncnc2c1ncn2C=C=CCCl,Cytotoxicity,Homo sapiens [26],300
same,Cytotoxicity,MC-38 [17],400
same,pIC50,L1210 [6],4.35
same,Cytotoxicity,L1210 [14],280
same,Cytotoxicity,PO3 [15],300
same,Cytotoxicity,[16],280
same,Cytotoxicity,Homo sapiens [27],300
Nc1ccn(C/C=C\CO)c(=O)n1,pIC50,L1210 [6],< 3.00
Cc1cn(CC#CCO)c(=O)[nH]c1=O,pIC50,L1210 [6],< 3.30
O=C(O)P(=O)(O)O [FOSCARNET],SI,[18],9.1
same,pEC50,Mus musculus [20],4.37
same,pIC50,Mus musculus [28],3.00
same,pEC50,Mus musculus [21],3.96
same,SI,[25],23.4
Nc1ncnc2c1ncn2C/C=C\CCl,Control,L1210 [29],60%
same,Cytotoxicity,MC-38 [17],280
same,Control,L1210 [30],98%
same,Control,L1210 [31],73%
same,Control,L1210 [32],68%
same,pIC50,L1210 [6],4.66
same,Control,L1210 [33],80%
same,Control,L1210 [34],99%
same,Cytotoxicity,L1210 [14],220
same,Cytotoxicity,[16],200
Nc1ncnc2c1ncn2/C=C/CCO,SI,[18],2.4
same,pEC50,Mus musculus [20],3.74
same,pEC50,Mus musculus [21],3.90
same,pIC50,L1210 [6],4.00
same,pIC50,Mus musculus [24],3.52
same,SI,[25],1.7
Nc1nc(O)c2ncn(C3C=CCO3)c2n1 (stereo not drawn),pIC50,L1210 [6],< 3.46
Nc1nc(O)c2ncn(C=C=CCO)c2n1,pIC50,L1210 [6],< 3.46
Nc1ccn(C=C=CCO)c(=O)n1,SI,[18],60.4
same,Precursor inhibition,[35],67%
same,pEC50,Mus musculus [20],4.94
same,pEC50,Mus musculus [21],5.09
same,Precursor inhibition,[36],51%
same,pIC50,L1210 [6],3.25
same,Precursor inhibition,[37],75%
same,pIC50,Mus musculus [24],3.31
same,Precursor inhibition,[38],75%
same,Precursor inhibition,[39],91%
same,Precursor inhibition,[40],89%
same,SI,[25],42.5
N=c1ncn2c3c1ncn3CC=CC2,pIC50,L1210 [6],< 3.00
Cc1cn(C=C=CCO)c(=O)[nH]c1=O,pIC50,L1210 [6],4.00
